# ChEMBL document CHEMBL1127304, “The discovery of novel, structurally diverse protein kinase C agonists through computer 3D-database pharmacophore search. Molecular modeling studies” (J Med Chem, 1994)
# Legend:
# [1] = molecular target: T1, Protein kinase C alpha type (Homo sapiens, UniProt P17252); test: (§1) Binding affinity with protein kinase C (PK-C) alpha bound to labeled [20-3H]-PDBU at a conc of 30 ug/mL
# [2] = molecular target: T1, Protein kinase C alpha type; test: as §1; remark: listed apart in the source
# Summary of the method: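 Competitive displacement of [20-³H]phorbol 12,13-dibutyrate bound to PK-C α, with each ligand at a single concentration of 30 μg/mL in media. The read-out is percent inhibition of bound [³H]PDBU.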
Ki [1] [µM],inhibition [2] [%],SMILES
26.6,–,O=C1c2ccccc2C(=O)c2c(Nc3cccc(S(=O)(=O)N(CCO)CCO)c3)ccc(O)c21
7.8,–,O=C1c2ccccc2C(=O)c2c(Nc3ccc(S(=O)(=O)N(CCO)CCO)cc3)ccc(O)c21
–,25,O=C1c2cccc(O)c2C(=O)c2c(OCCN(CCO)Cc3ccccc3)cccc21
–,34,O=C1c2cccc(O)c2C(=O)c2c(OCCN(CCO)Cc3ccccc3)ccc(O)c21
12.9,–,O=C(OCC(O)C(OC(=O)c1ccccc1)C(CO)OC(=O)c1ccccc1)c1ccccc1 (stereo unspecified)
–,30,O=C1c2c(NCCCNCCO)cccc2C(=O)c2c(NCCCNCCO)ccc(O)c21

# More lines, now with the values behind:
SMILES,Ki [1] [µM],inhibition [2] [%]
CC(=O)C(C(=O)CCSCCO)C(SCCO)c1ccc(Cl)c(Cl)c1 (stereo unspecified),–,30
COc1cccc2c1C(=O)c1c(O)c3c(c(O)c1C2=O)C[C@@](O)(/C(CO)=N/NC(=O)c1ccc(Cl)c(Cl)c1)C[C@@H]3OC1CC(N)C(O)C(C)O1 (stereo partly specified),–,30
CC(=O)O[C@@H]1CC2C(C)(C)C(=O)C=CC2(C)C2CCC3(C)C(=CCC3C(CO)CCC(O)C(=O)C(C)(C)O)C21 (stereo partly specified),–,27
C[C@]12C/C(=C/N(CCO)CCO)C(=O)C[C@@H]1CC[C@@H]1[C@@H]2CC[C@]2(C)[C@@H](O)CC[C@@H]12,16.1,–
CC(=O)OC[C@@]1(C)C(OC(C)=O)CC[C@]2(C)[C@H](CC(OC(C)=O)C3=CCOC3=O)[C@](C)(CO)CC[C@H]21 (stereo partly specified),37.7,–
